Data: ChEMBL document CHEMBL1649560, “Beta-lactamase-mediated beta-lactam resistance in Campylobacter species: prevalence of Cj0299 (bla OXA-61) and evidence for a novel beta-Lactamase in C. jejuni” (2009)
≈ marks a conversion by molar mass, not a printed value.

Columns and labels:
Format in all cases: functional
[1] = tested on: Campylobacter jejuni; assay: Antibacterial activity against bla gene-positive and nitrocefin reaction-positive beta-lactamase harboring Campylobacter jejuni isolate P1093 by NCCLS agar doubling dilution method
Outline: (§1)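 MICs of β-lactams by agar doubling dilution following the NCCLS (CLSI) Campylobacter Working Group procedure, with C. jejuni NCTC 11168 and C. coli NCTC 11366 as controls. Isolates were from UK poultry flocks. β-Lactamase status was set by Cj0299 PCR (281-bp amplimer) and by a nitrocefin colour change of sonicated lysate within 5 min, or within 30 min on repeat.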

[2] = tested on: Campylobacter jejuni; assay: Antibacterial activity against bla gene-positive and nitrocefin reaction-positive beta-lactamase harboring Campylobacter jejuni isolate P286 by NCCLS agar doubling dilution method
Outline: (§2)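 MICs by agar doubling dilution per the NCCLS (now CLSI) Campylobacter Working Group method. Isolates came from UK chicken flocks (feces, ceca or farm environment), 2000–2006. C. jejuni NCTC 11168 and C. coli NCTC 11366 served as control strains. The ampicillin resistance cutoff was 8 μg/ml; BSAC/CLSI Enterobacteriaceae guidelines were used for other agents.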

[3] = tested on: Campylobacter coli; assay: Antibacterial activity against bla-positive and beta-lactamase-weakly positive Campylobacter coli isolate P1627 by NCCLS agar doubling dilution method; outline: as §2
[4] = tested on: Campylobacter jejuni; assay: Antibacterial activity against bla gene-positive and nitrocefin reaction-positive beta-lactamase harboring Campylobacter jejuni isolate P338 by NCCLS agar doubling dilution method; outline: as §2
[5] = tested on: Campylobacter jejuni; assay: Antibacterial activity against bla gene-positive and nitrocefin reaction-positive beta-lactamase harboring Campylobacter jejuni isolate P285 by NCCLS agar doubling dilution method; outline: as §2
[6] = tested on: Campylobacter coli; assay: Antibacterial activity against bla gene-positive and nitrocefin reaction-positive beta-lactamase harboring Campylobacter coli isolate P1826 by NCCLS agar doubling dilution method; outline: as §1
[7] = tested on: Campylobacter jejuni; assay: Antibacterial activity against bla gene-positive and nitrocefin reaction-positive beta-lactamase harboring Campylobacter jejuni isolate P1730 by NCCLS agar doubling dilution method; outline: as §2
[8] = tested on: Campylobacter jejuni; assay: Antibacterial activity against bla gene-positive and nitrocefin reaction-negative beta-lactamase harboring Campylobacter jejuni isolate P1699 by NCCLS agar doubling dilution method; outline: as §1
[9] = tested on: Campylobacter coli; assay: Antibacterial activity against Campylobacter coli by NCCLS agar doubling dilution method
Outline: (§3)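 MICs by agar doubling dilution following the NCCLS (CLSI) Campylobacter Working Group procedure, applied to ampicillin- and amoxicillin-resistant isolates from UK chicken flocks (2000–2006). C. jejuni NCTC 11168 and C. coli NCTC 11366 served as control strains. Resistance was called at an ampicillin cutoff of 8 μg/ml. Other agents were judged against Enterobacteriaceae guidelines (BSAC, CLSI).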

[10] = tested on: Campylobacter jejuni; assay: Antibacterial activity against bla gene-negative and nitrocefin reaction-negative beta-lactamase harboring Campylobacter jejuni isolate P850 by NCCLS agar doubling dilution method; outline: as §1
[11] = tested on: Campylobacter jejuni; assay: Antibacterial activity against bla gene-positive and nitrocefin reaction-positive beta-lactamase harboring Campylobacter jejuni isolate P1618 by NCCLS agar doubling dilution method; outline: as §1
[12] = tested on: Campylobacter jejuni; assay: Antibacterial activity against bla gene-positive and nitrocefin reaction-negative beta-lactamase harboring Campylobacter jejuni NCTC 11168 by NCCLS agar doubling dilution method; outline: as §1
[13] = tested on: Campylobacter coli; assay: Antibacterial activity against bla gene-positive and nitrocefin reaction-positive beta-lactamase harboring Campylobacter coli isolate P321 by NCCLS agar doubling dilution method; outline: as §1
[14] = tested on: Campylobacter jejuni; assay: Antibacterial activity against bla gene-negative and nitrocefin reaction-negative beta-lactamase harboring Campylobacter jejuni isolate P835 by NCCLS agar doubling dilution method; outline: as §1
[15] = tested on: Campylobacter jejuni; assay: Antibacterial activity against bla gene-positive and nitrocefin reaction-negative beta-lactamase harboring Campylobacter jejuni isolate P1698 by NCCLS agar doubling dilution method; outline: as §1
[16] = tested on: Campylobacter jejuni; assay: Antibacterial activity against Campylobacter jejuni by NCCLS agar doubling dilution method; outline: as §3
[17] = tested on: Campylobacter jejuni; assay: Antibacterial activity against bla gene-positive and nitrocefin reaction-positive beta-lactamase harboring Campylobacter jejuni isolate P1650 by NCCLS agar doubling dilution method; outline: as §1
[18] = tested on: Campylobacter jejuni; assay: Antibacterial activity against bla gene-positive and nitrocefin reaction-positive beta-lactamase harboring Campylobacter jejuni isolate P305 by NCCLS agar doubling dilution method; outline: as §2
[19] = tested on: Campylobacter jejuni; assay: Antibacterial activity against bla gene-positive and nitrocefin reaction-positive beta-lactamase harboring Campylobacter jejuni isolate P790 by NCCLS agar doubling dilution method; outline: as §2
[20] = tested on: Campylobacter jejuni; assay: Antibacterial activity against bla gene-negative and nitrocefin reaction-negative beta-lactamase harboring Campylobacter jejuni isolate P1962 by NCCLS agar doubling dilution method; outline: as §1
[21] = tested on: Campylobacter jejuni; assay: Antibacterial activity against bla gene-negative and nitrocefin reaction-positive beta-lactamase harboring Campylobacter jejuni isolate P843 by NCCLS agar doubling dilution method; outline: as §1
[22] = tested on: Campylobacter jejuni; assay: Antibacterial activity against bla gene-negative and nitrocefin reaction-positive beta-lactamase harboring Campylobacter jejuni isolate P854 by NCCLS agar doubling dilution method; outline: as §1
[23] = tested on: Campylobacter jejuni; assay: Antibacterial activity against bla gene-positive and nitrocefin reaction-positive beta-lactamase harboring Campylobacter jejuni isolate P316 by NCCLS agar doubling dilution method; outline: as §2
[24] = tested on: Campylobacter jejuni; assay: Antibacterial activity against Campylobacter jejuni isolate P1093 harboring blaOXA-61::cat gene by NCCLS agar doubling dilution method
Outline: (§4)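 Agar doubling dilution MICs (NCCLS/CLSI Campylobacter Working Group method) against Cj0299-inactivated mutants. Mutants were made by transforming the C. jejuni isolate with pCI and selecting on Mueller-Hinton agar with 10 μg/ml chloramphenicol for 3–5 days. Chromosomal insertion was confirmed by PCR with Cj0299 and cat primers.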

[25] = tested on: Campylobacter jejuni; assay: Antibacterial activity against Campylobacter jejuni isolate P270 harboring blaOXA-61::cat gene by NCCLS agar doubling dilution method
[26] = tested on: Campylobacter jejuni; assay: Antibacterial activity against Campylobacter jejuni isolate P338 harboring blaOXA-61::cat gene by NCCLS agar doubling dilution method; outline: as §4

SMILES	MIC [2] [µg/mL]	MIC [3] [µg/mL]	MIC [4] [µg/mL]	MIC [5] [µg/mL]	MIC [6] [µg/mL]	MIC [7] [µg/mL]	MIC [8] [µg/mL]	MIC50 [9] [µg/mL]	MIC90 [9] [µg/mL]	MIC [10] [µg/mL]	MIC [11] [µg/mL]	MIC [12] [µg/mL]	MIC [13] [µg/mL]	MIC [14] [µg/mL]	MIC [15] [µg/mL]	MIC50 [16] [µg/mL]	MIC90 [16] [µg/mL]	MIC [17] [µg/mL]	MIC [18] [µg/mL]	MIC [19] [µg/mL]	other results
CC1(C)S[C@@H]2[C@H](NC(=O)[C@H](N)c3ccc(O)cc3)C(=O)N2[C@H]1C(=O)O [AMOXICILLIN]	64 (≈ 175 µM)	8 (≈ 21.9 µM)	64 (≈ 175 µM)	64 (≈ 175 µM)	128 (≈ 350 µM)	64 (≈ 175 µM)	64 (≈ 175 µM)	128 (≈ 350 µM)	> 128	1 (≈ 2.74 µM)	64 (≈ 175 µM)	4 (≈ 10.9 µM)	64 (≈ 175 µM)	0.25 (≈ 0.684 µM)	128 (≈ 350 µM)	64 (≈ 175 µM)	128 (≈ 350 µM)	64 (≈ 175 µM)	64 (≈ 175 µM)	64 (≈ 175 µM)	MIC [1]: 64 µg/mL (≈ 175 µM); MIC [20]: 2 µg/mL (≈ 5.47 µM); MIC [21]: 64 µg/mL (≈ 175 µM); MIC [22]: 128 µg/mL (≈ 350 µM); MIC [23]: 32 µg/mL (≈ 87.6 µM)
C[C@H]1[C@H](NC(=O)/C(=N\OC(C)(C)C(=O)O)c2csc(N)n2)C(=O)N1S(=O)(=O)O [AZTREONAM]	> 128	> 128	128 (≈ 294 µM)	> 128	32 (≈ 73.5 µM)	32 (≈ 73.5 µM)	< 1	64 (≈ 147 µM)	> 128	> 32	64 (≈ 147 µM)	64 (≈ 147 µM)	> 128	128 (≈ 294 µM)	128 (≈ 294 µM)	64 (≈ 147 µM)	> 128	128 (≈ 294 µM)	> 128	> 128	MIC [20]: 4 µg/mL (≈ 9.19 µM); MIC [21]: > 128 µg/mL; MIC [22]: 4 µg/mL (≈ 9.19 µM); MIC [23]: > 128 µg/mL
CC1(C)S[C@@H]2[C@H](NC(=O)C(C(=O)O)c3ccccc3)C(=O)N2[C@H]1C(=O)O (some centres undefined) [CARBENICILLIN]	256 (≈ 677 µM)	32 (≈ 84.6 µM)	128 (≈ 338 µM)	256 (≈ 677 µM)	128 (≈ 338 µM)	128 (≈ 338 µM)	64 (≈ 169 µM)	128 (≈ 338 µM)	256 (≈ 677 µM)	256 (≈ 677 µM)	128 (≈ 338 µM)	16 (≈ 42.3 µM)	256 (≈ 677 µM)	8 (≈ 21.1 µM)	32 (≈ 84.6 µM)	128 (≈ 338 µM)	256 (≈ 677 µM)	64 (≈ 169 µM)	> 256	256 (≈ 677 µM)	MIC [1]: 256 µg/mL (≈ 677 µM); MIC [24]: 16 µg/mL (≈ 42.3 µM); MIC [25]: 4 µg/mL (≈ 10.6 µM); MIC [20]: < 16 µg/mL; MIC [21]: < 16 µg/mL; MIC [22]: > 256 µg/mL; MIC [26]: 8 µg/mL (≈ 21.1 µM); MIC [23]: 128 µg/mL (≈ 338 µM)
Cn1nnnc1SCC1=C(C(=O)O)N2C(=O)[C@@H](NC(=O)[C@H](O)c3ccccc3)[C@H]2SC1 [CEFAMANDOLE]								> 256	> 256							> 256	> 256				
CO/N=C(\C(=O)N[C@@H]1C(=O)N2C(C(=O)O)=C(COC(C)=O)CS[C@H]12)c1csc(N)n1 [CEFOTAXIME]	8 (≈ 17.6 µM)	4 (≈ 8.78 µM)	8 (≈ 17.6 µM)	8 (≈ 17.6 µM)	2 (≈ 4.39 µM)	4 (≈ 8.78 µM)	4 (≈ 8.78 µM)	4 (≈ 8.78 µM)	8 (≈ 17.6 µM)	8 (≈ 17.6 µM)	16 (≈ 35.1 µM)	2 (≈ 4.39 µM)	4 (≈ 8.78 µM)	4 (≈ 8.78 µM)	4 (≈ 8.78 µM)	4 (≈ 8.78 µM)	8 (≈ 17.6 µM)	4 (≈ 8.78 µM)	4 (≈ 8.78 µM)	4 (≈ 8.78 µM)	MIC [1]: 8 µg/mL (≈ 17.6 µM); MIC [24]: 4 µg/mL (≈ 8.78 µM); MIC [25]: 2 µg/mL (≈ 4.39 µM); MIC [20]: 1 µg/mL (≈ 2.2 µM); MIC [21]: 4 µg/mL (≈ 8.78 µM); MIC [22]: 4 µg/mL (≈ 8.78 µM); MIC [26]: 8 µg/mL (≈ 17.6 µM); MIC [23]: 4 µg/mL (≈ 8.78 µM)
